Broadly, the IC50 is the concentration at which inhibition is half-maximal.

Assay [1] has as its system G-361. Nature of the assay: Antiproliferative activity against G361 cell line. In kind it is functional, cell-based. The following applies: Homo sapiens. Summed up: (§1)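 Cells grown in DMEM with 10% FCS, glutamine and penicillin/streptomycin at 37 °C, seeded in 96-well plates and preincubated 12 h. Compounds were added in 6-fold dilutions (1-100 µM) for 72 h. IC50 taken from dose-response curves.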

Assay [2] addresses Cyclin-dependent kinase 2/cyclin A (Homo sapiens, UniProt P24941). Nature of the assay: Inhibition of CDK2/Cyclin A in presence of 100 uM ATP. In kind it is protein-complex assay.
In assay [3] the test system is K562. Description: Antiproliferative activity against K562 cell line. Type of assay: functional, cell-based. The following applies: Homo sapiens. In a few lines: as §1
Assay [4] addresses T1, Cyclin-dependent kinase 2/cyclin E (Homo sapiens, UniProt P24941). Nature of the assay: Inhibition of CDK2/Cyclin E in presence of 15 uM ATP. In kind it is protein-complex assay.
In assay [5] the test system is MCF7. Description: Viability of MCF7 cells at 100 uM. In kind it is functional, Homo sapiens. In a few lines:
(§2)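 Cells grown in DMEM with 10% FCS and 4 mM glutamine at 37 °C, plated in 96-well format, preincubated 12 h, then exposed 72 h. Live cells measured by Calcein AM (1 h) fluorescence at 485/538 nm; % viable cells given at 100 µM compound.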

Assay [6] concerns the target Cyclin-dependent kinase 1/cyclin B (Homo sapiens, UniProt P06493). Description: Inhibition of CDK1/Cyclin B in presence of 100 uM ATP. In kind it is protein-complex assay.
Assay [7] addresses T1, Cyclin-dependent kinase 2/cyclin E. Nature of the assay: Inhibition of CDK2/Cyclin E in presence of 100 uM ATP. Type of assay: protein-complex assay.
The test system of assay [8] is HOS. Description: Viability of HOS cells at 100 uM. In kind it is functional, Homo sapiens. Summed up: as §2
The target in assay [9] is Cyclin-dependent kinase 7/ cyclin H (Homo sapiens, UniProt P50613). Description: Inhibition of CDK7/Cyclin H in presence of 100 uM ATP. Type of assay: protein-complex assay.
Cyclin-dependent kinase 7/ cyclin H, sequence (P51946 whole entry): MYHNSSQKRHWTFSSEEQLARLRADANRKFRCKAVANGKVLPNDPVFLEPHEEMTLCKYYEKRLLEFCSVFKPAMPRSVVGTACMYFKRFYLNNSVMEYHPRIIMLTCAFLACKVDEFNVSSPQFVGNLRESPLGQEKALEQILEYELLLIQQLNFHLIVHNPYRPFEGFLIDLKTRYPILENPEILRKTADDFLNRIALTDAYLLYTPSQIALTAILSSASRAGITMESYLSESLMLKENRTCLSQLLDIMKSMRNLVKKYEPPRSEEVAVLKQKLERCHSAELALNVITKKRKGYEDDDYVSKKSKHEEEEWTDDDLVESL
Cyclin-dependent kinase 7/ cyclin H, sequence (P50613 whole entry): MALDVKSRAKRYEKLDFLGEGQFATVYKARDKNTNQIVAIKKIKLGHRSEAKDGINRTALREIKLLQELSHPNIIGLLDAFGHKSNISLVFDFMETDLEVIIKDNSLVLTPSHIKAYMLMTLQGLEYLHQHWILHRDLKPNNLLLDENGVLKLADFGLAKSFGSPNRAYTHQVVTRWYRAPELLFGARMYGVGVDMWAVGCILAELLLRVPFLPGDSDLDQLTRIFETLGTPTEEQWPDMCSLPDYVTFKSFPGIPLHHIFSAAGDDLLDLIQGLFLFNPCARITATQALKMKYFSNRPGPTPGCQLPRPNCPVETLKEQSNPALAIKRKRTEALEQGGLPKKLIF
In assay [10] the test system is G-361. Nature of the assay: Viability of G361 cells at 100 uM. In kind it is functional, Homo sapiens. In a few lines:
as §2

In assay [11] the target is Cyclin-dependent kinase 4/cyclin D1 (Homo sapiens, UniProt P11802). Description: Inhibition of CDK4/Cyclin D1 in presence of 100 uM ATP. Type of assay: protein-complex assay.
Cyclin-dependent kinase 4/cyclin D1, sequence (P11802 whole entry): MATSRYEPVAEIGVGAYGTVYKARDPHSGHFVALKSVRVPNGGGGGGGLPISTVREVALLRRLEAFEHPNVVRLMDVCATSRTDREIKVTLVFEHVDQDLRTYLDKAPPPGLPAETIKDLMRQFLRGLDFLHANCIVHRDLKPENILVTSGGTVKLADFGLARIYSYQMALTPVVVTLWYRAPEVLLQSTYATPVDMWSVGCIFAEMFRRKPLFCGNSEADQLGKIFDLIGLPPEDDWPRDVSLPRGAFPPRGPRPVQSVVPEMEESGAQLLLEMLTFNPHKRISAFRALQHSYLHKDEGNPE
Cyclin-dependent kinase 4/cyclin D1, sequence (P24385 whole entry, further chain): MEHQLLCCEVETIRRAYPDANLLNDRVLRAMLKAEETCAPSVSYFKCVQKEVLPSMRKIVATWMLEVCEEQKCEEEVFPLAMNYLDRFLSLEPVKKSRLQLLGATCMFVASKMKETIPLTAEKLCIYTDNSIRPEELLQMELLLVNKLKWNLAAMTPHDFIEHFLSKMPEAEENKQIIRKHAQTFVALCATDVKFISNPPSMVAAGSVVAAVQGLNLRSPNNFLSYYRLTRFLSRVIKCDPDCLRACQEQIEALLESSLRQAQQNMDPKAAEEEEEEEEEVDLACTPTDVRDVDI
Assay [12] relates to HOS. Nature of the assay: Antiproliferative activity against HOS cell line. Type of assay: functional, cell-based. The following applies: Homo sapiens. In a few lines: as §1
In a further assay the target is CDK9/cyclin T1 (Homo sapiens, UniProt P50750). Nature of the assay: Inhibition of CDK9/Cyclin T1 in presence of 100 uM ATP. In kind it is protein-complex assay.
CDK9/cyclin T1, sequence (O60563 whole entry): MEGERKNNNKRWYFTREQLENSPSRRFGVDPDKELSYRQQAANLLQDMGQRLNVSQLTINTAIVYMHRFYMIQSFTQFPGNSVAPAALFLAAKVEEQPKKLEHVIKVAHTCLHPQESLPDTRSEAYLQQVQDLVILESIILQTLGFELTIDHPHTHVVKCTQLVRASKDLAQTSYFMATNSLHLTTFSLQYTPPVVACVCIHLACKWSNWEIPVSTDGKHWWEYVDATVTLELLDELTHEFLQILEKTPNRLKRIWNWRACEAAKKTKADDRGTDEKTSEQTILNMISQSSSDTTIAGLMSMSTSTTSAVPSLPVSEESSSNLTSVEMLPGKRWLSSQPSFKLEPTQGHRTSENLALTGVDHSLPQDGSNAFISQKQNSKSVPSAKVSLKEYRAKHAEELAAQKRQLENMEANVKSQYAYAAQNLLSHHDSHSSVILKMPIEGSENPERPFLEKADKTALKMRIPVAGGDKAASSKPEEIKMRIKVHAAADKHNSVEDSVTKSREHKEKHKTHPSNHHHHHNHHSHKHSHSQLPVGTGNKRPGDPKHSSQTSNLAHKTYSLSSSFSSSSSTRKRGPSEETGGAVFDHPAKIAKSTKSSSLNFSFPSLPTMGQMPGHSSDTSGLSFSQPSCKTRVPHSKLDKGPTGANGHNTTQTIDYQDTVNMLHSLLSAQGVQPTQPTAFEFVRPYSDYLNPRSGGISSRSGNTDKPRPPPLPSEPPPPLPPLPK
CDK9/cyclin T1, sequence (P50750 whole entry): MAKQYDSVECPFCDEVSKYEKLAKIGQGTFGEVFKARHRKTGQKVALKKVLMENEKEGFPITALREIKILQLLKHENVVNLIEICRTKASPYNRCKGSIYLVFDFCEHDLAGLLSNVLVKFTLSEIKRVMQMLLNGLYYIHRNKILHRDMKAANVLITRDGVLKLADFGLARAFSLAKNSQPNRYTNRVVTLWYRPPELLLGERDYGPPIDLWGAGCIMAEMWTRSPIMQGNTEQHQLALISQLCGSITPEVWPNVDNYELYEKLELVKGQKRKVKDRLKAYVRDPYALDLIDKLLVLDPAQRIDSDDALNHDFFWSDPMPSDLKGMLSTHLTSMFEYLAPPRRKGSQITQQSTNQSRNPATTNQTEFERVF
Assay [13] has as its system MCF7. Description: Antiproliferative activity against MCF7 cell line. In kind it is functional, cell-based. The following applies: Homo sapiens. Summed up:
as §1

In assay [14] the test system is K562. Nature of the assay: Viability of K562 cells at 100 uM. Type of assay: functional, Homo sapiens. Summed up: as §2

Consider `Nc1n[nH]c(N)c1/N=N/c1ccccc1CO`, for which the IC50 was above 100 µM with G-361 [1]; above 100 µM in [2]; above 100 µM with K562 [3]; 17 µM in assay [4]; above 100 µM in assay [6]; 77 µM in assay [7]. Also, the IC50 is above 100 µM in [9]; above 100 µM in assay [11]; above 100 µM with HOS [12]; 26 µM at CDK9/cyclin T1; above 100 µM with MCF7 [13]. Also, the Activity in the assay on MCF7 [5] was 51%; with HOS [8], 87%; in the assay with G-361 [10] it was 84%; in the assay on K562 [14], 86%.

Take `Nc1n[nH]c(N)c1/N=N/c1cccc2c1CCCC2`: the IC50 in the assay with G-361 [1] was determined as 77 µM; in the assay on K562 [3], 55 µM; in [4] it was 15 µM; in the assay on HOS [12], 92 µM; in the assay on MCF7 [13] it was 81 µM. The Activity came to 39% with MCF7 [5], 32% with HOS [8], 27% with G-361 [10] and 26% with K562 [14].

Turning to `Nc1n[nH]c(N)c1/N=N/c1ccccc1`, the IC50 in the assay with G-361 [1] is above 100 µM; in assay [2] it was above 100 µM; in the assay with K562 [3] it was above 100 µM; in assay [4], 22 µM; in [6], above 100 µM; in assay [7], 100 µM. For the same compound, the half-inhibitory concentration (IC50) in assay [9] was above 100 µM; in [11] it was above 100 µM; in the assay with HOS [12], above 100 µM; on CDK9/cyclin T1, 15 µM; in the assay on MCF7 [13] it was above 100 µM. Also, the Activity in the assay with MCF7 [5] is 74%; with HOS [8], 83%; in the assay with G-361 [10] it was 75%; in the assay on K562 [14] it was 90%.

Take `Nc1n[nH]c(N)c1/N=N/c1cccc([N+](=O)[O-])c1`: the concentration for half-maximal inhibition (IC50) in the assay on G-361 [1] is above 100 µM; in assay [2], above 100 µM; in the assay with K562 [3], 79 µM; in [4] it was 23 µM; in assay [6], above 100 µM; in [7] it was 68 µM. Besides, the IC50 in assay [9] was above 100 µM; in assay [11] it was 70 µM; in the assay on HOS [12] it was above 100 µM; at CDK9/cyclin T1, 12.4 µM; in the assay on MCF7 [13], 65 µM. Further, the Activity in the assay with MCF7 [5] is 44%; in the assay on HOS [8], 95%; with G-361 [10] it was 69%; in the assay on K562 [14] it was 28%.

Turning to `Nc1n[nH]c(N)c1/N=N/c1ccccc1O`, the IC50 is above 100 µM with G-361 [1]; above 100 µM in the assay with K562 [3]; 2.5 µM in assay [4]; above 100 µM with HOS [12]; above 100 µM in the assay with MCF7 [13]. Further, the Activity with MCF7 [5] was 72%; with HOS [8], 84%; with G-361 [10], 74%; in the assay on K562 [14] it was 72%.

Consider `Nc1n[nH]c(N)c1/N=N/c1ccc([N+](=O)[O-])cc1`, for which the half-maximal inhibitory concentration (IC50) is above 100 µM in the assay with G-361 [1]; 71 µM with K562 [3]; 40 µM in [4]; above 100 µM in the assay with HOS [12]; above 100 µM with MCF7 [13]. In addition, the Activity in the assay on MCF7 [5] stood at 60%; in the assay with HOS [8] it was 80%; in the assay with G-361 [10], 61%; with K562 [14], 25%.

Regarding `Nc1n[nH]c(N)c1/N=N/c1ccc(C(=O)O)cc1`, the IC50 (in the assay on G-361 [1]; in the assay with K562 [3]; in assay [4]; in the assay on HOS [12]; in the assay with MCF7 [13]) was above 100 µM in each case. For the same compound, the Activity in the assay on MCF7 [5] is reported as 97%; with HOS [8] it was 92%; in the assay with G-361 [10] it was 86%; with K562 [14] it was 96%.

With `Nc1n[nH]c(N)c1/N=N/c1cccc2ccccc12`, the IC50 with G-361 [1] was above 100 µM; in the assay with K562 [3], 50 µM; in assay [4], 10 µM; in the assay on HOS [12], above 100 µM; with MCF7 [13] it was above 100 µM. In addition, the Activity with MCF7 [5] worked out at 56%; in the assay with HOS [8], 79%; in the assay on G-361 [10], 55%; in the assay with K562 [14] it was 7.7%.

Consider `Nc1n[nH]c(N)c1/N=N/c1ccccc1C(=O)O`, for which the IC50 with G-361 [1] was above 100 µM; in the assay on K562 [3], above 100 µM; in assay [4] it was 92 µM; in the assay with HOS [12], above 100 µM; in the assay on MCF7 [13] it was above 100 µM. The Activity in the assay with MCF7 [5] amounted to 97%; in the assay on HOS [8] it was 91%; with G-361 [10], 96%; in the assay with K562 [14], 89%.

`Nc1n[nH]c(N)c1/N=N/c1cccc(O)c1`: the IC50 in the assay with G-361 [1] is above 100 µM; in assay [2] it was above 100 µM; in the assay on K562 [3], above 100 µM; in [4], 6 µM; in [6] it was above 100 µM; in [7], 51 µM. For the same compound, the half-inhibitory concentration (IC50) is 82 µM in assay [9]; 56 µM in assay [11]; above 100 µM in the assay on HOS [12]; 1.5 µM on CDK9/cyclin T1; above 100 µM in the assay with MCF7 [13]. The Activity in the assay with MCF7 [5] turned out to be 71%; in the assay on HOS [8] it was 83%; with G-361 [10], 70%; in the assay with K562 [14], 53%.

As to `Nc1n[nH]c(N)c1/N=N/c1ccccc1[N+](=O)[O-]`, the half-inhibitory concentration (IC50) is above 100 µM in the assay with G-361 [1]; 88 µM in assay [2]; 100 µM with K562 [3]; 6.1 µM in [4]; 42 µM in [6]; 22 µM in assay [7]. The half-maximal inhibitory concentration (IC50) in assay [9] was 77 µM; in [11], 16 µM; in the assay on HOS [12] it was above 100 µM; at CDK9/cyclin T1, 5.6 µM; in the assay with MCF7 [13], above 100 µM. Moreover, the Activity turned out to be 62% in the assay on MCF7 [5], 57% with HOS [8], 58% with G-361 [10] and 48% with K562 [14].

For `Nc1n[nH]c(N)c1/N=N/c1cccc(C(=O)O)c1`, the IC50 in the assay on G-361 [1] was above 100 µM; with K562 [3] it was above 100 µM; in [4], 28 µM; with HOS [12], above 100 µM; with MCF7 [13], above 100 µM. In addition, the Activity with MCF7 [5] is recorded as 102%; with HOS [8], 94%; in the assay with G-361 [10] it was 93%; in the assay on K562 [14], 84%.

For the origin of these results see ChEMBL document CHEMBL1137343, “4-arylazo-3,5-diamino-1H-pyrazole CDK inhibitors: SAR study, crystal structure in complex with CDK2, selectivity, and cellular effects” (J Med Chem, 2006).
